Where a chain is given by its changes, count along the chain named. Values belong to the molecule of their own block, whether it stands above or below them. Where no end group is shown, it is not given here.
How the values were obtained:
Sirt1 [1] = target: T1, Sirt1 (Mus musculus, UniProt Q923E4); test: Lineweaver-Burk kinetics of Sirt1; assay type: biochemical; settings: Sirt1 substrate/cofactor, under our reaction conditions
T1 sequence (Q923E4 1-737): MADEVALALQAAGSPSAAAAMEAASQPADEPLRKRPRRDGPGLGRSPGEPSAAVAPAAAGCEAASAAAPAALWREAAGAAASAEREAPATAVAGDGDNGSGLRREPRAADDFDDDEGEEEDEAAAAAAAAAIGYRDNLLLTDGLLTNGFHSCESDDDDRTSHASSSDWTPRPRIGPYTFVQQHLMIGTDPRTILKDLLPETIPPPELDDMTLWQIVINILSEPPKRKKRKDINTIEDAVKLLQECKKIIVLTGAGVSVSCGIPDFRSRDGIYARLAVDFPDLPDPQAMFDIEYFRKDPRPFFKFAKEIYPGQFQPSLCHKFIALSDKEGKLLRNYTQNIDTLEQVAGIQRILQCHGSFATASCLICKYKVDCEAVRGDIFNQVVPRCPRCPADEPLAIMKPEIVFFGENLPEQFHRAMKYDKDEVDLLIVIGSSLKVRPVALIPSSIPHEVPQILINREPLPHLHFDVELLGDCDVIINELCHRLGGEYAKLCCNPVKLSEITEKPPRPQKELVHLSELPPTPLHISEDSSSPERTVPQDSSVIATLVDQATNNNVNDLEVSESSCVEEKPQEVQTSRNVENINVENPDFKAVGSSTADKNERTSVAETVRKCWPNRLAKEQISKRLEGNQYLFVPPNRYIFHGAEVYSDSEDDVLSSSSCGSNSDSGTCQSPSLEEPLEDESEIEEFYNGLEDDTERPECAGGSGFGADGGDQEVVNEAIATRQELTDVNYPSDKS
Outline: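 His-Sirt1 (2 μg) was pre-incubated 5 min at room temperature in HEPES pH 7.0 buffer with mutant ESA peptide at 0, 60, 120 or 240 μM. Ac-K16 H4 fluorogenic dipeptide was varied at 500 μM NAD+, or NAD+ was varied at 100 μM substrate. Reactions ran 25 min at 37 °C and were stopped with nicotinamide developer; ex 355/em 460 nm, no-NAD+ blank subtracted. Triplicates. Kis/Kii came from a double-reciprocal noncompetitive model fit, Km from the same analysis, kcat from a Michaelis–Menten fit.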

Sirt1 [2] = target: T1, Sirt1; settings: 2007, cited from earlier work; for reported Sirt1 activation: ref Howitz et al., 2003, Milne et al.
Ac-H4 peptide = test: Pull-down with streptavidin-immobilized Ac-H4 peptide; assay type: binding
Outline: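 Biotinylated peptide (mutant ESA or acetyl-H4) was bound to streptavidin agarose for 1 h at room temperature, washed, and held in PBS/1% Triton X-100. Beads (30 μl) took 2 μg GST-fused or His-tagged protein for 2 h at room temperature. Beads were washed with PBS/1% Triton/200 mM NaCl and eluted in β-ME SDS buffer at 95 °C for 10 min. Blots ran on 4–12% SDS-PAGE; biotin-only beads were the control.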

[3] = tested on: Lys 382 acetylated-p53 (Ac-p53); test: Deacetylation of Lys 382 acetylated-p53 by recombinant WT/mutant Sirt1; assay type: biochemical, mouse Sirt1; settings: recombinant Sirt1 2 μg, acetylated GST-p53 0.2 μg, 0.5 mM NAD+, pH 7.0, 37 °C; immunoblot
Outline: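 Recombinant His-tagged WT or C-terminally truncated/point-mutant mouse Sirt1 (2 μg) incubated with acetylated GST-p53 (0.2 μg) and 0.5 mM NAD+ in 50 mM HEPES pH 7.0, 1 mM DTT, 10 mM MgCl2, 200 mM NaCl plus protease/phosphatase inhibitors. Reactions ran at 37 °C for indicated times and were stopped with SDS sample buffer. Read-out: immunoblot with acetyl-K382 p53 antibody; loading checked by Coomassie, Ponceau S or Western blot.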

GST-Ac-p53 = test: Pull-down of Sirt1 / core fragments with GST-Ac-p53; assay type: binding; settings: in vitro pull-down
Outline: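 In vitro pull-downs with GST-Ac-p53 or GST alone as negative control. Recombinant Flag-tagged full-length or ΔESA (a.a. 631-655 deleted) Sirt1 pulled down with anti-Flag, bound GST-Ac-p53 detected by GST immunoblot, and Sirt1 shown by Coomassie. Alternatively, core (a.a. 184-510) or Core-ESA with GST-Ac-p53 (2 μg each) in GST pull-down, bound core detected by Sirt1 immunoblot.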

[4] = target: T2, Sirt1 deacetylase core (Core, a.a. 184-510) (mouse, UniProt Q923E4 184-510); test: pull-down
T2 sequence (looked up): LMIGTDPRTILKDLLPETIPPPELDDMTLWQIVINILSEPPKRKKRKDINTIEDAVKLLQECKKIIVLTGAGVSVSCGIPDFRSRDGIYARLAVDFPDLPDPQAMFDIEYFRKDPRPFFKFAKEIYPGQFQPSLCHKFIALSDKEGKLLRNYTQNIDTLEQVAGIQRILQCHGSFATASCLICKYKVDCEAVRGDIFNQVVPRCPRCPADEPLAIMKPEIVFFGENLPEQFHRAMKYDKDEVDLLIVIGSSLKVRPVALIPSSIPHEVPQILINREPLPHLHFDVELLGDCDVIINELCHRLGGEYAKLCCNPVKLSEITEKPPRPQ

[5] = target: T3, Sirt1 fragment F1b (the Sirtuin domain, a.a. 236-490) (mouse, UniProt Q923E4 236-490); test: pull-down
T3 sequence (looked up): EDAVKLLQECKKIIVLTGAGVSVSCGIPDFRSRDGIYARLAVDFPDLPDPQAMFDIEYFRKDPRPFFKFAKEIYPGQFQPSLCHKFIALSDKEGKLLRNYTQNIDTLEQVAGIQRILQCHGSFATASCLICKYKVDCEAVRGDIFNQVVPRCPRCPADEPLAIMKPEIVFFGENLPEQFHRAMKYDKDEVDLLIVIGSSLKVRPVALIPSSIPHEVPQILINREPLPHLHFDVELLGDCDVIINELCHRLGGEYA

Flag-p65 (NF-κB) = test: Co-immunoprecipitation of Sirt1 with Flag-p65 in Hela cells; assay type: cell-based; settings: V5-tagged Sirt1
Outline: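 Transient co-transfection of HeLa cells with Flag-NF-κB p65 plus V5-tagged full-length or ΔESA Sirt1. p65 was pulled down with anti-Flag, and bound Sirt1 was detected by anti-V5 immunoblot alongside input levels.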

Molecule: O=C(Nc1ccccc1-c1cn2c(CN3CCNCC3)csc2n1)c1cnc2ccccc2n1 [SRT1720, reference compound]
- reported Sirt1 activation (Sirt1 [2]): reported to activate Sirt1

Molecule: Oc1ccc(/C=C/c2cc(O)cc(O)c2)cc1 [resveratrol, reference compound]
- reported Sirt1 activation (Sirt1 [2]): reported to activate Sirt1

B1: Core-ESA: ESA region attached to the deacetylase core (protein)
chain: LMIGTDPRTILKDLLPETIPPPELDDMTLWQIVINILSEPPKRKKRKDINTIEDAVKLLQECKKIIVLTGAGVSVSCGIPDFRSRDGIYARLAVDFPDLPDPQAMFDIEYFRKDPRPFFKFAKEIYPGQFQPSLCHKFIALSDKEGKLLRNYTQNIDTLEQVAGIQRILQCHGSFATASCLICKYKVDCEAVRGDIFNQVVPRCPRCPADEPLAIMKPEIVFFGENLPEQFHRAMKYDKDEVDLLIVIGSSLKVRPVALIPSSIPHEVPQILINREPLPHLHFDVELLGDCDVIINELCHRLGGEYAKLCCNPVKLSEITEKPPRPQQYLFVPPNRYIFHGAEVYSDSEDDV
modifications: left off: His tag, end not stated, kept
- deacetylase activity against Ac-p53 [3]: restored deacetylase activity
- binding to Ac-H4 peptide (Ac-H4 peptide): increases the deacetylase core-Ac-H4 interaction
- binding to GST-Ac-p53 (GST-Ac-p53): increases the deacetylase core-Ac-p53 interaction

B2: Core-GPDR: GPDR-mutated ESA region attached to the Core (protein)
chain: B1 chain with G341P, D347R
- binding to Ac-H4 peptide (Ac-H4 peptide): interacted poorly with the Ac-H4 peptide

B3: AROS: Active Regulator of Sirt1 (protein, UniProt Q86WX3 1-136, looked up)
Active regulator of SIRT1: MSAALLRRGLELLAASEAPRDPPGQAKPRGAPVKRPRKTKAIQAQKLRNSAKGKVPKSALDEYRKRECRDHLRVNLKFLTRTRSTVAESVSQQILRQNRGRKACDRPVAKTKKKKAEGTVFTEEDFQKFQQEYFGS
- effect on Sirt1 activity (Sirt1 [2]; binds to N-terminal domain of Sirt1, ref Kim et al.): activates its activity

B4: deacetylase core: a.a. 184-510 of Sirt1 (protein)
chain: T2 sequence (looked up)
modifications: left off: His tag, end not stated, kept
- deacetylase activity against Ac-p53 [3]: no catalytic activity

Now from value to molecule, other results behind:

- Km (Sirt1 [1]): 203 µM
Molecule: NC(=O)c1ccc[n+]([C@@H]2O[C@H](COP(=O)([O-])OP(=O)(O)OC[C@H]3O[C@@H](n4cnc5c(N)ncnc54)[C@H](O)[C@@H]3O)[C@@H](O)[C@H]2O)c1 [NAD^+, reference compound]

- binding to Ac-H4 peptide (Ac-H4 peptide): not to either GST-ESA or GST alone
Molecule: GST-ESA: ESA fused to GST (QYLFVPPNRYIFHGAEVYSDSEDDV; also: fused to GST, end not given here)

- binding result [4]: binds
- binding result [5]: binds
Molecule: QYLFVPPNRYIFHGAEVYSDSEDDV (peptide, UniProt Q923E4 631-655, looked up, also: biotin-tagged, position not given here) [ESA peptide (biotin-tagged peptide of the region essential for Sirt1 activity, a.a. 631-655)]

- binding to Ac-H4 peptide (Ac-H4 peptide): Ac-H4 peptide bound to full-length Sirt1
B5: WT Sirt1: wild-type full-length Sirt1 (protein)
chain: T1 sequence (Q923E4 1-737)
modifications: left off: His tag, end not stated, kept
- co-immunoprecipitation with Flag-p65 (Flag-p65 (NF-κB)): readily co-immunoprecipitated with Flag-p65

— PMC3240942 (Molecular cell, 2011)
